Test results as given in article PMC3902791 (Molecular imaging and biology : MIB : the official …, 2012).
Entries after “also recorded” stand apart in the source; their conditions may differ.

Tested on: rhesus macaques
Experiment: ECG monitoring for acute toxicity during PET imaging
Format: in vivo
In short: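 Animals were anaesthetised (atropine 0.04 mg/kg i.m.; telazole or ketamine i.m.; isoflurane 1.0–3.0% in oxygen), intubated, mechanically ventilated and kept at 37±0.8°C. ECG, blood pressure, pulse oximetry and respiration rate were monitored throughout the imaging study after i.v. radiotracer.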

O=C(O)C[18F] [^18F-FACE, ^18F-fluoroacetate]
changes in ECG (cardiac rhythm, electrical activity) (administration to 180 min post-injection): None of the animals injected with ^18F-FACE demonstrated any significant changes in cardiac rhythm or electrical activity patterns; also recorded: no significant changes to the ECG | ECG PR (time 1 min): 0.11 ± 0.01 s | ECG QRS (time 1 min): 0.05 ± 0.01 s | ECG QT (time 1 min): 0.35 ± 0.04 s | ECG ST (time 1 min): 0.80 ± 0.45 s | ECG p (time 1 min): 0.04 ± 0.01 s | Heart rate (time 1 min): 88±8 per minute | ECG PR (time 2 min): 0.11 ± 0.01 s | ECG QRS (time 2 min): 0.04 ± 0.00 s | ECG QT (time 2 min): 0.34 ± 0.05 s | ECG ST (time 2 min): 1.00 ± 0.50 s | ECG p (time 2 min): 0.04 ± 0.00 s | Heart rate (time 2 min): 88±8 per minute | ECG PR (time 5 min): 0.11 ± 0.02 s | ECG QRS (time 5 min): 0.04 ± 0.01 s | ECG QT (time 5 min): 0.35 ± 0.04 s | ECG ST (time 5 min): 0.95 ± 0.51 s | ECG p (time 5 min): 0.04 ± 0.01 s | Heart rate (time 5 min): 88±7 per minute | ECG PR (time 16 min): 0.10 ± 0.01 s | ECG QRS (time 16 min): 0.04 ± 0.00 s | ECG QT (time 16 min): 0.34 ± 0.04 s | ECG ST (time 16 min): 0.80 ± 0.41 s | ECG p (time 16 min): 0.05 ± 0.01 s | Heart rate (time 16 min): 87±6 per minute | ECG PR (time 32 min): 0.11 ± 0.01 s | ECG QRS (time 32 min): 0.04 ± 0.00 s | ECG QT (time 32 min): 0.34 ± 0.03 s | ECG ST (time 32 min): 0.60 ± 0.38 s | ECG p (time 32 min): 0.05 ± 0.01 s | Heart rate (time 32 min): 89±7 per minute | ECG PR (time 60 min): 0.11 ± 0.01 s | ECG QRS (time 60 min): 0.04 ± 0.01 s | ECG QT (time 60 min): 0.34 ± 0.04 s | ECG ST (time 60 min): 0.70 ± 0.54 s | ECG p (time 60 min): 0.04 ± 0.00 s | Heart rate (time 60 min): 89±7 per minute | ECG PR (time 90 min): 0.11 ± 0.01 s | ECG QRS (time 90 min): 0.04 ± 0.00 s | ECG QT (time 90 min): 0.34 ± 0.03 s | ECG ST (time 90 min): 0.70 ± 0.54 s | ECG p (time 90 min): 0.04 ± 0.01 s | Heart rate (time 90 min): 87±5 per minute | ECG PR (time 120 min): 0.11 ± 0.01 s | ECG QRS (time 120 min): 0.05 ± 0.01 s | ECG QT (time 120 min): 0.33 ± 0.03 s | ECG ST (time 120 min): 0.60 ± 0.38 s | ECG p (time 120 min): 0.04 ± 0.01 s | Heart rate (time 120 min): 88±3 per minute | ECG PR (time 180 min): 0.10 ± 0.01 s | ECG QRS (time 180 min): 0.04 ± 0.00 s | ECG QT (time 180 min): 0.34 ± 0.03 s | ECG ST (time 180 min): 0.85 ± 0.63 s | ECG p (time 180 min): 0.04 ± 0.01 s | Heart rate (time 180 min): 93±8 per minute
